53 molecules from ChEMBL document CHEMBL2057156, “Synthesis and biological evaluation of the first dual tyrosyl-DNA phosphodiesterase I (Tdp1)-topoisomerase I (Top1) inhibitors” (J Med Chem, 2012) can be followed below.

Active and inactive are the calls of the source. The calls are words filed in the database; no cut-off is given here.

Assay [1] has as its target Tyrosyl-DNA phosphodiesterase 1 (Homo sapiens, UniProt Q9NUW8). Kind of assay: Inhibition of human recombinant Tdp1 using 5'-[32P]-labeled single-stranded DNA oligonucleotide containing 3'-phosphotyrosine as substrate assessed as prevention of generation of oligonucleotide with free 3'-phosphate after 15 mins by PAGE analysis.
Assay [2] addresses T1, DNA topoisomerase 1 (Homo sapiens) (UniProt P11387).
T1 sequence (whole entry): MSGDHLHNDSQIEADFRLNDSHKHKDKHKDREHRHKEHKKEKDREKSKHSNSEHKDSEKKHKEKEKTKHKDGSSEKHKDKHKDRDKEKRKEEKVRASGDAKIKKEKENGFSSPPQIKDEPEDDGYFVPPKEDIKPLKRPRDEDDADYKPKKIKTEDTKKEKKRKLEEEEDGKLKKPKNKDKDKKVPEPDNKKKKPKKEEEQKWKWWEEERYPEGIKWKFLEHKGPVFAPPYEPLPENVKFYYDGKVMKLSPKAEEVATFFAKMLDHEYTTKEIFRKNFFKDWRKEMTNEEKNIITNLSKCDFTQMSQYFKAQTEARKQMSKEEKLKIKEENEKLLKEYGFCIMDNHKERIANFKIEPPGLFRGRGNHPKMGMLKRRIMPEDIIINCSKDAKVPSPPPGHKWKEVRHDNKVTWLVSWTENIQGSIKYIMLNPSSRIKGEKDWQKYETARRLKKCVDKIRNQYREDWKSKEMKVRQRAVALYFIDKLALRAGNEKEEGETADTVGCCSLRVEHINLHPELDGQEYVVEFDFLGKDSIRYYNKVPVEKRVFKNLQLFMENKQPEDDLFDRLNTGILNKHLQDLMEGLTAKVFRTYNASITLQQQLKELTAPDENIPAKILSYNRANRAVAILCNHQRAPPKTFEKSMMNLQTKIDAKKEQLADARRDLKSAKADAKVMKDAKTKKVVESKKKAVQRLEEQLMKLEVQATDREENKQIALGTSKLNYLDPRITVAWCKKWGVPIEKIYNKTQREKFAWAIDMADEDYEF
Kind of assay: Inhibition of human recombinant Top1-mediated DNA cleavage by polyacrylamide gel electrophoresis relative to camptothecin. The arrangement: concentration or dose not given beside the values. A digest of the protocol:
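Baculovirus-purified human recombinant Top1 was incubated for 20 min at 25 °C, with compounds at various concentrations, with about 2 nM of a 117-bp oligonucleotide 3′-end-labeled with [α-³²P]dGTP. Reactions were stopped with 0.5% SDS and run on 20% denaturing PAGE. Cleavage bands were phosphorimaged and graded semiquantitatively against 1 μM camptothecin.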

Chain of Tyrosyl-DNA phosphodiesterase 1 (Q9NUW8 whole entry): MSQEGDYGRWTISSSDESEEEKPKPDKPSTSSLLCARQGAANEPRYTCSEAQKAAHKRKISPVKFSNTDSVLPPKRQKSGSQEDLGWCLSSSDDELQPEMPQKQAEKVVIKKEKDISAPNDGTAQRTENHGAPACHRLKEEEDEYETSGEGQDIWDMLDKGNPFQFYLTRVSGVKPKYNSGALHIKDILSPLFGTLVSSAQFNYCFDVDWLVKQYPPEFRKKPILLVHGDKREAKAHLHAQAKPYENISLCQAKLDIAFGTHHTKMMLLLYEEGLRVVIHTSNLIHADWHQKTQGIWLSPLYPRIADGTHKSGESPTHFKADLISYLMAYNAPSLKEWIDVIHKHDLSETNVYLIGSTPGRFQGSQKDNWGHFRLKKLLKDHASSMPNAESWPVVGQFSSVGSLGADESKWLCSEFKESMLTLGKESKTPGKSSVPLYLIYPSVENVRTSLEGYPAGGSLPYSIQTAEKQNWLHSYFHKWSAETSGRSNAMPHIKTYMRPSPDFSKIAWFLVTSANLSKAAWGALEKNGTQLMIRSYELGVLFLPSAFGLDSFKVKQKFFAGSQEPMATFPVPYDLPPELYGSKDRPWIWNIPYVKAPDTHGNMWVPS

On to `O=C1c2ccccc2-c2c1c1ccccc1c(=O)n2CCNS(=O)(=O)c1ccc(Br)cc1`, for which, in assay [1], the half-inhibitory concentration (IC50) (in general, the concentration that inhibits the measured activity by half) was over 111 µM. The inhibition (in general, how much of the control response was suppressed) in assay [2] was “inactive”.

As to `O=C1c2ccccc2-c2c1c1ccccc1c(=O)n2CCCCCCCCCCNS(=O)(=O)c1ccc(Br)cc1`, in assay [1], the IC50 is over 111 µM. Also, in assay [2], the inhibition result was “inactive”.

With `CS(=O)(=O)NCCn1c2c(c3ccccc3c1=O)C(=O)c1ccccc1-2`, the IC50 in assay [1] is over 111 µM. Moreover, the inhibition entry in assay [2] is “inactive”.

For the molecule `CS(=O)(=O)NCCCn1c2c(c3ccccc3c1=O)C(=O)c1ccccc1-2`, the 50% inhibitory concentration (IC50) in assay [1] is over 111 µM. The inhibition entry in assay [2] was “inactive”.

As to `O=C1c2ccccc2-c2c1c1ccccc1c(=O)n2CCCCCCCCCCn1c2c(c3ccccc3c1=O)C(=O)c1ccccc1-2`, the IC50 in assay [1] is over 111 µM.

As to `Cc1ccc(S(=O)(=O)NCCCCCCCn2c3c(c4ccccc4c2=O)C(=O)c2ccccc2-3)cc1`, the IC50 in assay [1] was over 111 µM. In addition, the inhibition result in assay [2] is “inactive”.

With `O=C1c2ccccc2-c2c1c1ccccc1c(=O)n2CCCNCCCNCCCn1c2c(c3ccccc3c1=O)C(=O)c1ccccc1-2`, in assay [1], the IC50 was found to be 1.52 µM. Further, the inhibition in assay [2] (concentration not given here) is 100%.

For the molecule `O=C1c2ccccc2-c2c1c1ccccc1c(=O)n2CCCCCCCNS(=O)(=O)c1ccc(Br)cc1`, the IC50 in assay [1] was over 111 µM. Besides, the inhibition entry in assay [2] is “inactive”.

In the case of `O=C1c2ccccc2-c2c1c1ccccc1c(=O)n2CCCCCCCCCNS(=O)(=O)c1ccccc1`, in assay [1], the IC50 was over 111 µM. The inhibition entry in assay [2] was “inactive”.

As for `CS(=O)(=O)NCCCCCCCCCn1c2c(c3ccccc3c1=O)C(=O)c1ccccc1-2`, the IC50 in assay [1] was over 111 µM. Moreover, the inhibition result in assay [2] was “inactive”.

As to `Cc1ccc(S(=O)(=O)OCCCn2c3c(c4ccccc4c2=O)C(=O)c2ccccc2-3)cc1`, in assay [1], the IC50 was over 111 µM.

For `O=C1c2ccccc2-c2c1c1ccccc1c(=O)n2CCCCNS(=O)(=O)c1ccccc1`, the IC50 in assay [1] is over 111 µM. In addition, the inhibition entry in assay [2] was “inactive”.

As for `O=C1c2ccccc2-c2c1c1ccccc1c(=O)n2CCCCCCCCNS(=O)(=O)c1ccccc1`, in assay [1], the IC50 is over 111 µM. In addition, the inhibition result in assay [2] was “inactive”.

Consider `O=C1c2ccccc2-c2c1c1ccccc1c(=O)n2CCCCCCNS(=O)(=O)c1ccccc1`, for which the IC50 in assay [1] was over 111 µM. Further, in assay [2], the inhibition entry is “inactive”.

For `CS(=O)(=O)NCCCCn1c2c(c3ccccc3c1=O)C(=O)c1ccccc1-2`, the IC50 in assay [1] was over 111 µM. Also, the inhibition result in assay [2] is “inactive”.

Consider `O=C1c2ccccc2-c2c1c1ccccc1c(=O)n2CCCCCCCCCCCNS(=O)(=O)c1ccccc1`, for which the IC50 in assay [1] is over 111 µM. For the same molecule, the inhibition result in assay [2] was “inactive”.

In the case of `O=C1c2ccccc2-c2c1c1ccccc1c(=O)n2CCCNS(=O)(=O)c1ccccc1`, the IC50 in assay [1] was over 111 µM. Further, the inhibition entry in assay [2] was “inactive”.

`CS(=O)(=O)NCCCCCCCCCCCn1c2c(c3ccccc3c1=O)C(=O)c1ccccc1-2`: the IC50 in assay [1] is over 111 µM. In assay [2], the inhibition entry was “inactive”.

As to `Cc1ccc(S(=O)(=O)OCCCCCn2c3c(c4ccccc4c2=O)C(=O)c2ccccc2-3)cc1`, the IC50 in assay [1] is over 111 µM.

Turning to `Cc1ccc(S(=O)(=O)NCCCCCCCCCCCCn2c3c(c4ccccc4c2=O)C(=O)c2ccccc2-3)cc1`, in assay [1], the IC50 is over 111 µM. The inhibition result in assay [2] is “inactive”.

`Cc1ccc(S(=O)(=O)NCCCCn2c3c(c4ccccc4c2=O)C(=O)c2ccccc2-3)cc1`: in assay [1], the IC50 was over 111 µM. Moreover, the inhibition result in assay [2] is “inactive”.

As for `CS(=O)(=O)NCCCCCCCCn1c2c(c3ccccc3c1=O)C(=O)c1ccccc1-2`, the IC50 in assay [1] was over 111 µM. In assay [2], the inhibition entry was “inactive”.

On to `O=C1c2ccccc2-c2c1c1ccccc1c(=O)n2CCCCCCCCCNS(=O)(=O)c1ccc(Br)cc1`, for which the half-maximal inhibitory concentration (IC50) in assay [1] was over 111 µM. Also, the inhibition entry in assay [2] is “inactive”.

For `O=C1c2ccccc2-c2c1c1ccccc1c(=O)n2CCCNS(=O)(=O)c1ccc(Br)cc1`, in assay [1], the IC50 is over 111 µM. In addition, the inhibition result in assay [2] is “inactive”.

`O=C1c2ccccc2-c2c1c1ccccc1c(=O)n2CCCCCCCCCCCNS(=O)(=O)c1ccc(Br)cc1`: the IC50 in assay [1] is over 111 µM. Besides, in assay [2], the inhibition entry was “inactive”.

For `Cc1ccc(S(=O)(=O)NCCCCCCn2c3c(c4ccccc4c2=O)C(=O)c2ccccc2-3)cc1`, the concentration for half-maximal inhibition (IC50) in assay [1] is over 111 µM. Also, the inhibition entry in assay [2] was “inactive”.

On to `Cc1ccc(S(=O)(=O)NCCCCCCCCCn2c3c(c4ccccc4c2=O)C(=O)c2ccccc2-3)cc1`, for which the IC50 in assay [1] is over 111 µM. The inhibition result in assay [2] is “inactive”.

As for `O=C1c2ccccc2-c2c1c1ccccc1c(=O)n2CCCCCNS(=O)(=O)c1ccc(Br)cc1`, the half-maximal inhibitory concentration (IC50) in assay [1] is over 111 µM. The inhibition entry in assay [2] was “inactive”.

As to `O=C1c2ccccc2-c2c1c1ccccc1c(=O)n2CCCCNS(=O)(=O)c1ccc(Br)cc1`, the half-maximal inhibitory concentration (IC50) in assay [1] was over 111 µM. Also, the inhibition result in assay [2] is “inactive”.

In the case of `CS(=O)(=O)NCCCCCCCCCCCCn1c2c(c3ccccc3c1=O)C(=O)c1ccccc1-2`, the IC50 in assay [1] was over 111 µM. Moreover, the inhibition entry in assay [2] was “inactive”.

`Cc1ccc(S(=O)(=O)OCCCCn2c3c(c4ccccc4c2=O)C(=O)c2ccccc2-3)cc1`: in assay [1], the IC50 was over 111 µM.

For the molecule `O=C1c2ccccc2-c2c1c1ccccc1c(=O)n2CCCCO`, the IC50 in assay [1] is over 111 µM.

As for `O=C1c2ccccc2-c2c1c1ccccc1c(=O)n2CCNS(=O)(=O)c1ccccc1`, the IC50 in assay [1] is over 111 µM. The inhibition entry in assay [2] is “inactive”.

For `O=C1c2ccccc2-c2c1c1ccccc1c(=O)n2CCCCCCCCCCCCn1c2c(c3ccccc3c1=O)C(=O)c1ccccc1-2`, the IC50 in assay [1] is over 111 µM.

On to `Cc1ccc(S(=O)(=O)NCCCCCCCCn2c3c(c4ccccc4c2=O)C(=O)c2ccccc2-3)cc1`, for which the IC50 in assay [1] was over 111 µM. Moreover, the inhibition result in assay [2] is “inactive”.

As to `CS(=O)(=O)NCCCCCCCn1c2c(c3ccccc3c1=O)C(=O)c1ccccc1-2`, the IC50 in assay [1] is over 111 µM. Moreover, the inhibition result in assay [2] is “inactive”.

As to `O=C1c2ccccc2-c2c1c1ccccc1c(=O)n2CCCCCCCCNS(=O)(=O)c1ccc(Br)cc1`, the IC50 in assay [1] is over 111 µM. In addition, in assay [2], the inhibition result is “inactive”.

As for `O=C1c2ccccc2-c2c1c1ccccc1c(=O)n2CCCCCNS(=O)(=O)c1ccccc1`, in assay [1], the IC50 is over 111 µM. Besides, the inhibition entry in assay [2] is “inactive”.

In the case of `Cc1ccc(S(=O)(=O)NCCCCCCCCCCCn2c3c(c4ccccc4c2=O)C(=O)c2ccccc2-3)cc1`, the concentration for half-maximal inhibition (IC50) in assay [1] was over 111 µM. In assay [2], the inhibition result was “inactive”.

Consider `O=C1c2ccccc2-c2c1c1ccccc1c(=O)n2CCCCCCCCCCCn1c2c(c3ccccc3c1=O)C(=O)c1ccccc1-2`, for which the IC50 in assay [1] was over 111 µM.

As for `Cc1ccc(S(=O)(=O)NCCCCCn2c3c(c4ccccc4c2=O)C(=O)c2ccccc2-3)cc1`, the IC50 in assay [1] is over 111 µM. In assay [2], the inhibition result was “inactive”.

Take `O=C1c2ccccc2-c2c1c1ccccc1c(=O)n2CCCCCCCCCCNS(=O)(=O)c1ccccc1`: the IC50 in assay [1] was over 111 µM. The inhibition result in assay [2] is “inactive”.

With `Cc1ccc(S(=O)(=O)NCCCCCCCCCCn2c3c(c4ccccc4c2=O)C(=O)c2ccccc2-3)cc1`, the IC50 in assay [1] was over 111 µM. Also, the inhibition entry in assay [2] was “inactive”.

With `O=C1c2ccccc2-c2c1c1ccccc1c(=O)n2CCCCCCCCCCCCNS(=O)(=O)c1ccccc1`, in assay [1], the IC50 is over 111 µM. In addition, the inhibition entry in assay [2] is “inactive”.

Consider `Cc1ccc(S(=O)(=O)OCCCCCCn2c3c(c4ccccc4c2=O)C(=O)c2ccccc2-3)cc1`, for which, in assay [1], the IC50 is over 111 µM.

For `CS(=O)(=O)NCCCCCCCCCCn1c2c(c3ccccc3c1=O)C(=O)c1ccccc1-2`, in assay [1], the IC50 is over 111 µM. In addition, the inhibition result in assay [2] is “inactive”.

As for `CS(=O)(=O)NCCCCCCn1c2c(c3ccccc3c1=O)C(=O)c1ccccc1-2`, the concentration for half-maximal inhibition (IC50) in assay [1] was over 111 µM. In addition, in assay [2], the inhibition result was “inactive”.

Turning to `O=C1c2ccccc2-c2c1c1ccccc1c(=O)n2CCO`, the IC50 in assay [1] was over 111 µM.

Consider `Cc1ccc(S(=O)(=O)NCCn2c3c(c4ccccc4c2=O)C(=O)c2ccccc2-3)cc1`, for which, in assay [1], the IC50 is over 111 µM. In assay [2], the inhibition result was “inactive”.

For the molecule `O=C1c2ccccc2-c2c1c1ccccc1c(=O)n2CCCCCCCNS(=O)(=O)c1ccccc1`, the half-inhibitory concentration (IC50) in assay [1] was over 111 µM. The inhibition result in assay [2] was “inactive”.

Regarding `O=C1c2ccccc2-c2c1c1ccccc1c(=O)n2CCCCCO`, the IC50 in assay [1] is over 111 µM.

As to `O=C1c2ccccc2-c2c1c1ccccc1c(=O)n2CCCO`, the IC50 in assay [1] was over 111 µM.

For `Cc1ccc(S(=O)(=O)OCCCCCCCn2c3c(c4ccccc4c2=O)C(=O)c2ccccc2-3)cc1`, the IC50 in assay [1] was over 111 µM.
